Source: ChEMBL document CHEMBL1128200, “(R)-(+)-N-[3-[5-[(4-fluorophenyl)methyl]-2-thienyl]-1-methyl- 2-propynyl]-N-hydroxyurea (ABT-761), a second-generation 5-lipoxygenase inhibitor” (J Med Chem, 1995)

Assays:
Monkey = details: Cercopithecidae; Liver
Rattus norvegicus = test: Compound was evaluated in vivo for the rat anaphylaxis leukotriene formation at an oral dose of 30 umol/kg; type: functional
Summary of the method: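 Male Sprague-Dawley rats passively sensitized ip with rabbit anti-BSA antiserum; 3 h later challenged ip with 4 mg BSA in PBS. Drug given by oral gavage 1 h before challenge; killed 15 min post-challenge, peritoneal fluid collected, methanol-extracted, LTE4 measured by EIA. 8 rats/group; percent inhibition versus control group mean.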

[1] = target: T1, Polyunsaturated fatty acid 5-lipoxygenase (Homo sapiens, UniProt P09917); test: (§1) 5-lipoxygenase Inhibitory activity was measured by enzyme immunoassay using human whole blood stimulated with calcium ionophore (A23187) and LTB4 (leukotriene B4); type: tissue-based
T1 sequence (P09917 whole entry): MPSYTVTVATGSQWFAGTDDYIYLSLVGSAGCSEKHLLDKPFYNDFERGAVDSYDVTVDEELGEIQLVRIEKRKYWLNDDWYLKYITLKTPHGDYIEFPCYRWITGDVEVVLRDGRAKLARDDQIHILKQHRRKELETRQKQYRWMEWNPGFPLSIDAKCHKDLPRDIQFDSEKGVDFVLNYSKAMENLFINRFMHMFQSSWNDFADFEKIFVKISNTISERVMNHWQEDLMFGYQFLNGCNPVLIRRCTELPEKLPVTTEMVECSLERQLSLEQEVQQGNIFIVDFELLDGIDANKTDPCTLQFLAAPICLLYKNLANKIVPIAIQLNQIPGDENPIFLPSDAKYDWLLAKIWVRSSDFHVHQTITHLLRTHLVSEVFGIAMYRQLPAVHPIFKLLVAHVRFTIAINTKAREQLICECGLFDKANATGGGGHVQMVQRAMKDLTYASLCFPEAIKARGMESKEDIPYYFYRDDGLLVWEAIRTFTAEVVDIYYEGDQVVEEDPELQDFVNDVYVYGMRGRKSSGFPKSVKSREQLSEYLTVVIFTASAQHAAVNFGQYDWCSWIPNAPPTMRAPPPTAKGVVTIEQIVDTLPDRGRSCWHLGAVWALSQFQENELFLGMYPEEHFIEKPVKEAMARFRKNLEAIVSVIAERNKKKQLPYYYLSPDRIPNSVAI
Summary of the method: (§2)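 Heparinized human blood (20 USP units/mL) preincubated with drug or vehicle 15 min at 37 °C, then stimulated with calcium ionophore A23187; LTB4 in extracts quantified by EIA. IC50 estimated by linear regression; means of at least duplicate, mostly triplicate determinations.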

[2] = target: T2, Polyunsaturated fatty acid 5-lipoxygenase (Homo sapiens) (UniProt P09917); test: as §1; type: tissue-based; details: concentration not given here
T2 sequence (whole entry): T1 sequence (P09917 whole entry)
Summary of the method: as §2

[3] = Oral bioavailability was determined in mouse; type: ADME, organism-based; details: in vivo
[4] = Oral bioavailability in rat; type: ADME, organism-based; details: in vivo
[5] = Oral bioavailability was determined in dog; type: ADME, organism-based, Canis lupus familiaris; details: in vivo
[6] = Oral bioavailability was determined in cynomolgus monkey; type: ADME, organism-based, Macaca fascicularis; details: in vivo
[7] = Oral bioavailability was determined in guinea pig; type: ADME, organism-based, Cavia porcellus; details: in vivo

Row | IC50 [1] [nM] | Structure (SMILES) | GT rate (Monkey) | ED50 (Rattus norvegicus) [mg/kg] | other results
1 | – | CC(c1cc2ccccc2s1)N(O)C(N)=O (configuration not stated) [ZILEUTON] | 0.12 | 4.4 | –
2 | 70 | NC(=O)N(O)CC#Cc1ccc(Cc2ccc(F)cc2)s1 | 0.05 | – | inhibition in vivo at 30 µmol/kg (Rattus norvegicus): 78%
3 | – | CC(/C=C/c1ccc(Oc2ccc(F)cc2)o1)N(O)C(N)=O (configuration not stated) | 0.07 | – | –
4 | 80 | CC(C#Cc1ccc(Oc2ccc(F)cc2)o1)N(O)C(N)=O (configuration not stated) | 0.02 | 1.2 | –
5 | – | CC(c1ccc(Oc2ccc(F)cc2)o1)N(O)C(N)=O (configuration not stated) | 0.31 | – | inhibition [2]: 58%; inhibition in vivo at 30 µmol/kg (Rattus norvegicus): 0%
6 | 50 | C[C@@H](C#Cc1ccc(Oc2ccc(F)cc2)o1)N(O)C(N)=O | 0.05 | 1.5 | –
7 | 80 | C[C@H](C#Cc1ccc(Oc2ccc(F)cc2)o1)N(O)C(N)=O | 0.01 | 1.4 | –
8 | – | C[C@H](C#Cc1ccc(Cc2ccc(F)cc2)s1)N(O)C(N)=O [ATRELEUTON] | – | 2.8 | bioavailability [3]: 100%; bioavailability [4]: 60%; bioavailability [5]: 95%; bioavailability [6]: 90%; bioavailability [7]: 90%
9 | 200 | CC(C#Cc1ccc(Cc2ccc(F)cc2)s1)N(O)C(N)=O (configuration not stated) | – | 5.6 | –
10 | 200 | C[C@@H](C#Cc1ccc(Cc2ccc(F)cc2)s1)N(O)C(N)=O | – | 2.1 | –
11 | – | CC(/C=C\c1ccc(Oc2ccc(F)cc2)o1)N(O)C(N)=O (configuration not stated) | 2.4 | – | –
12 | 60 | NC(=O)N(O)CC#Cc1ccc(Oc2ccc(F)cc2)o1 | 0.03 | – | inhibition in vivo at 30 µmol/kg (Rattus norvegicus): 70%
